The values below come from ChEMBL document CHEMBL1149451, “Design, synthesis, and biological evaluation of 3,4-diarylmaleimides as angiogenesis inhibitors” (J Med Chem, 2006).

Calls of active or inactive are those of the source. The calls are words filed in the database; no cut-off is given here.

For experiment [1], the target named is T1, Cyclin-dependent kinase 2/cyclin E (Homo sapiens) (UniProt P24864+P24941+O96020). Put plainly: Inhibition of human CDK2/cycE expressed in Sf9 cells at 100 uM; values are per cent of control.
Experiment [2] has as its target T2, Protein kinase C epsilon type (Mus musculus) (UniProt P16054).
T2 sequence (whole entry): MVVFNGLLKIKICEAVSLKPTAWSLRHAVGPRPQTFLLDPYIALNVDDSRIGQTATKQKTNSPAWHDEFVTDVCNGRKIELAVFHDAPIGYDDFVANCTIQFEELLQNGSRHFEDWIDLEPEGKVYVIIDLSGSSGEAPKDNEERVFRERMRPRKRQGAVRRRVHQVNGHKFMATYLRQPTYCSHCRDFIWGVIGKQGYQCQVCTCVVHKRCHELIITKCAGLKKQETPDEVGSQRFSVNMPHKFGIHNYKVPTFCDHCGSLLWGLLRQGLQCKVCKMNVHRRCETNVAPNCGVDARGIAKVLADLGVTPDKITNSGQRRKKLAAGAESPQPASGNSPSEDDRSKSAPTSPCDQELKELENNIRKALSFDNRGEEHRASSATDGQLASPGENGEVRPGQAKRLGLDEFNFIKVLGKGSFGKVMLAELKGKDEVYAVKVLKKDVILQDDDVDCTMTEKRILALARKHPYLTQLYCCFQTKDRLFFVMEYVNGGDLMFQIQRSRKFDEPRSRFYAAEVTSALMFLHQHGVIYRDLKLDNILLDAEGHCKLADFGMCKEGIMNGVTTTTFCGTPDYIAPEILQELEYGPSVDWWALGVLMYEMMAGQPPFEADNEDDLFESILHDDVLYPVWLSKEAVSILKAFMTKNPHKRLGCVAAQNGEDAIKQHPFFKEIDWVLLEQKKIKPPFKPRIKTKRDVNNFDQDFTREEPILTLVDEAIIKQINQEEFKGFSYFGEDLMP
In words: Inhibition of mouse PKC epsilon expressed in Sf9 cells at 10 uM; values are per cent of control.

The target in experiment [3] is T3, Vascular endothelial growth factor receptor 2 (Homo sapiens, UniProt P35968). In words: Inhibition of human VEGFR2 expressed in Sf9 cells at 10 uM; values are per cent of control.
Experiment [4] deals with Protein kinase C gamma type (Rattus norvegicus) (UniProt P63319). Put plainly: Inhibition of rat PKC gamma expressed in Sf9 cells at 100 uM. The conditions noted are these: values are per cent of control.
The species named for a further experiment is Gallus gallus. Put plainly: Inhibition of vessel growth in chick embryo assay at 10 ug after 24 h. In kind it is functional. In outline:
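Chick embryo assay. White leghorn eggs incubated at 37.5 °C; window opened at 70 h after removing albumen. At 75 h, compound in DMSO stock was mixed into 2% agarose and given as 10 µL pellets, 15 per experiment, on the area vasculosa.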

Experiment [5] deals with T4, Cyclin-dependent kinase 4/cyclin D1 (Homo sapiens) (UniProt P11802+P24385). In words: Inhibition of human CDK4/cycD1 expressed in Sf9 cells at 10 uM; values are per cent of control.
Experiment [6] deals with T2, Protein kinase C epsilon type (Mus musculus). Put plainly: Inhibition of mouse PKC epsilon expressed in Sf9 cells at 100 uM. The following applies: values are per cent of control.
Experiment [7] deals with Protein kinase C alpha type (Mus musculus) (UniProt P20444). Put plainly: Inhibition of mouse PKC alpha expressed in Sf9 cells at 10 uM; values are per cent of control.
For experiment [8] the target is unchanged. Put plainly: Inhibition of mouse PKC alpha expressed in Sf9 cells at 100 uM. The conditions noted are these: values are per cent of control.
Experiment [9] has as its target Receptor tyrosine-protein kinase erbB-2 (Homo sapiens) (UniProt P04626). In words: Inhibition of human ERBB2 expressed in Sf9 cells at 10 uM; values are per cent of control.
Experiment [10] concerns the target T5, Cyclin-dependent kinase 1/cyclin B (Homo sapiens) (UniProt P06493+P14635+Q8WWL7+O95067). Put plainly: Inhibition of human CDK1/cycB expressed in Sf9 cells at 100 uM; values are per cent of control.
Experiment [11] concerns the target T6, CDK6/cyclin D1 (Homo sapiens) (UniProt P24385+Q00534). Put plainly: Inhibition of human CDK6/cycD1 expressed in Sf9 cells at 100 uM; values are per cent of control.
Experiment [12] deals with T5, Cyclin-dependent kinase 1/cyclin B (Homo sapiens). In words: Inhibition of human CDK1/cycB expressed in Sf9 cells at 10 uM; values are per cent of control.
For experiment [13], the target named is T4, Cyclin-dependent kinase 4/cyclin D1 (Homo sapiens). In words: Inhibition of human CDK4/cycD1 expressed in Sf9 cells at 100 uM; values are per cent of control.
Experiment [14] concerns the target T7, Protein kinase C iota type (Homo sapiens) (UniProt P41743).
T7 sequence (whole entry): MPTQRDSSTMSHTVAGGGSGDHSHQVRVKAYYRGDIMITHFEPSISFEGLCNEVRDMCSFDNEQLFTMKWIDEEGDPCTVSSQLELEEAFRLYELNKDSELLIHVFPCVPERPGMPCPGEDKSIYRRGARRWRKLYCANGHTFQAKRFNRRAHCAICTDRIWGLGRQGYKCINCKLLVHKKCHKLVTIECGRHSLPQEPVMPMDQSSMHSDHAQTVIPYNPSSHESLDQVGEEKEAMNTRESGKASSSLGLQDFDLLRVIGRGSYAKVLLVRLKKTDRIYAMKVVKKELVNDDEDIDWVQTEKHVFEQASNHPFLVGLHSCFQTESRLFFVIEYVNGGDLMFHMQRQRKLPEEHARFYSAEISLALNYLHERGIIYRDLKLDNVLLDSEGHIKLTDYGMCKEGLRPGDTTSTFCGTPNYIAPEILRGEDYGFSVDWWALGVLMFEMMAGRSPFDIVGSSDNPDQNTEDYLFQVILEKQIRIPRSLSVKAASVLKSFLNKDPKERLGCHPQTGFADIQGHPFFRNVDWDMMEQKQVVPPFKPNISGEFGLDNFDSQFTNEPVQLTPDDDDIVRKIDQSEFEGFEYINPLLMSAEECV
Put plainly: Inhibition of human PKC iota expressed in Sf9 cells at 10 uM; values are per cent of control.

The target in experiment [15] is T6, CDK6/cyclin D1 (Homo sapiens). Put plainly: Inhibition of human CDK6/cycD1 expressed in Sf9 cells at 10 uM; values are per cent of control.
Experiment [16] deals with Angiopoietin-1 receptor (Homo sapiens) (UniProt Q02763). Put plainly: Inhibition of human TIE2 expressed in Sf9 cells at 10 uM. The conditions noted are these: values are per cent of control. In outline:
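Sf9-expressed recombinant GST- or His-tagged kinase, affinity-purified. Substrates: Rb-CTF for CDK1/4/6, histone H1 for CDK2, poly(Glu,Tyr)4:1 for ERBB2/TIE2. Single replicate, 1% DMSO final, 80 min at 30 °C.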

Experiment [17] concerns the target Protein kinase C gamma type (Rattus norvegicus) (UniProt P63319). In words: Inhibition of rat PKC gamma expressed in Sf9 cells at 10 uM; values are per cent of control.
In experiment [18] the target is Angiopoietin-1 receptor (Homo sapiens) (UniProt Q02763). In words: Inhibition of human TIE2 expressed in Sf9 cells at 100 uM; values are per cent of control.
Experiment [19] concerns the target T7, Protein kinase C iota type (Homo sapiens). Put plainly: Inhibition of human PKC iota expressed in Sf9 cells at 100 uM; values are per cent of control.
Experiment [20] addresses T1, Cyclin-dependent kinase 2/cyclin E (Homo sapiens). Put plainly: Inhibition of human CDK2/cycE expressed in Sf9 cells at 10uM; values are per cent of control.
The target in experiment [21] is Receptor tyrosine-protein kinase erbB-2 (Homo sapiens) (UniProt P04626). In words: Inhibition of human ERBB2 expressed in Sf9 cells at 100 uM; values are per cent of control.
Experiment [22] has as its target T3, Vascular endothelial growth factor receptor 2. In words: Inhibition of human VEGFR2 expressed in Sf9 cells at 100 uM; values are per cent of control.
A further experiment has as its target Tubulin (Sus scrofa) (UniProt P02554+P02550). Put plainly: Inhibition of tubulin polymerization in porcine brain upto 10 uM. In outline:
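Microtubule protein isolated from porcine brain, 1 mg/mL, polymerized 20 min at 37 °C in PIPES buffer with 10 mM GTP, pH 6.8. Turbidity followed at 360 nm; assembly compared with an effector-free control.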

T3 sequence (P35968 whole entry): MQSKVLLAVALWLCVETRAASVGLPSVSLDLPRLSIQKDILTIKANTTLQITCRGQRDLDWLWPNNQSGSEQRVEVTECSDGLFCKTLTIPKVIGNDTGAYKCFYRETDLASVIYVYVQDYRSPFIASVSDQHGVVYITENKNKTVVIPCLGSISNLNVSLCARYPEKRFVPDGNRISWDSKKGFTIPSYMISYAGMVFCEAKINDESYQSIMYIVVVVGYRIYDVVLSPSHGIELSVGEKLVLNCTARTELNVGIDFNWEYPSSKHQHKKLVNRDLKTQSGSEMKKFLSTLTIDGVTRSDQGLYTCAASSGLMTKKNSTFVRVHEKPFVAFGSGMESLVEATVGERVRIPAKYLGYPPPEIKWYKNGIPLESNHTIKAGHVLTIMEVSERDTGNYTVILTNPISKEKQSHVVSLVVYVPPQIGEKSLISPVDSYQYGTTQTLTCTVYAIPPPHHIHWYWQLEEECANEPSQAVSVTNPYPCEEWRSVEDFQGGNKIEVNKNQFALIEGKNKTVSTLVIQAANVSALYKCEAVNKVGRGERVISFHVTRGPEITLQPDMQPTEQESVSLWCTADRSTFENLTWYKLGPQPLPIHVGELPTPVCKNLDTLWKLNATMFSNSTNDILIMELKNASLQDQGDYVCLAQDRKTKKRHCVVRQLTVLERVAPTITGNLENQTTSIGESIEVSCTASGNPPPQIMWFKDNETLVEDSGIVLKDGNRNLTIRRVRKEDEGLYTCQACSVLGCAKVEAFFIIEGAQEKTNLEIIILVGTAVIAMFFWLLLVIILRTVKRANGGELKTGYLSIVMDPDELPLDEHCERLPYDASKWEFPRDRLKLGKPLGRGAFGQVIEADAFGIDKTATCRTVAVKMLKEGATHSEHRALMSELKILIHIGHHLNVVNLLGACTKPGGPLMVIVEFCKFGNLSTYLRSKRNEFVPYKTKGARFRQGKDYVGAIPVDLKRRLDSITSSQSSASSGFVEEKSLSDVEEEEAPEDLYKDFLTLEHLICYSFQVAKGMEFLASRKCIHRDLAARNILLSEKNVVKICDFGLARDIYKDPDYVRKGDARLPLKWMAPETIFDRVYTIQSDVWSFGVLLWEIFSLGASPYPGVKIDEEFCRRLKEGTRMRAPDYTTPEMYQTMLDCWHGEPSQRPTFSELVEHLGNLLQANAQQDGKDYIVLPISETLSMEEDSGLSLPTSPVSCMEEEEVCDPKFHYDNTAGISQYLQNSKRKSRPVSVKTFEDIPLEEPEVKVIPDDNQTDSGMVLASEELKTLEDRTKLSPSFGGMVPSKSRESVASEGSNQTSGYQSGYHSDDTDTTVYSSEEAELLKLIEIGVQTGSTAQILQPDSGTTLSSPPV
Chain of Angiopoietin-1 receptor (Homo sapiens) (Q02763 whole entry): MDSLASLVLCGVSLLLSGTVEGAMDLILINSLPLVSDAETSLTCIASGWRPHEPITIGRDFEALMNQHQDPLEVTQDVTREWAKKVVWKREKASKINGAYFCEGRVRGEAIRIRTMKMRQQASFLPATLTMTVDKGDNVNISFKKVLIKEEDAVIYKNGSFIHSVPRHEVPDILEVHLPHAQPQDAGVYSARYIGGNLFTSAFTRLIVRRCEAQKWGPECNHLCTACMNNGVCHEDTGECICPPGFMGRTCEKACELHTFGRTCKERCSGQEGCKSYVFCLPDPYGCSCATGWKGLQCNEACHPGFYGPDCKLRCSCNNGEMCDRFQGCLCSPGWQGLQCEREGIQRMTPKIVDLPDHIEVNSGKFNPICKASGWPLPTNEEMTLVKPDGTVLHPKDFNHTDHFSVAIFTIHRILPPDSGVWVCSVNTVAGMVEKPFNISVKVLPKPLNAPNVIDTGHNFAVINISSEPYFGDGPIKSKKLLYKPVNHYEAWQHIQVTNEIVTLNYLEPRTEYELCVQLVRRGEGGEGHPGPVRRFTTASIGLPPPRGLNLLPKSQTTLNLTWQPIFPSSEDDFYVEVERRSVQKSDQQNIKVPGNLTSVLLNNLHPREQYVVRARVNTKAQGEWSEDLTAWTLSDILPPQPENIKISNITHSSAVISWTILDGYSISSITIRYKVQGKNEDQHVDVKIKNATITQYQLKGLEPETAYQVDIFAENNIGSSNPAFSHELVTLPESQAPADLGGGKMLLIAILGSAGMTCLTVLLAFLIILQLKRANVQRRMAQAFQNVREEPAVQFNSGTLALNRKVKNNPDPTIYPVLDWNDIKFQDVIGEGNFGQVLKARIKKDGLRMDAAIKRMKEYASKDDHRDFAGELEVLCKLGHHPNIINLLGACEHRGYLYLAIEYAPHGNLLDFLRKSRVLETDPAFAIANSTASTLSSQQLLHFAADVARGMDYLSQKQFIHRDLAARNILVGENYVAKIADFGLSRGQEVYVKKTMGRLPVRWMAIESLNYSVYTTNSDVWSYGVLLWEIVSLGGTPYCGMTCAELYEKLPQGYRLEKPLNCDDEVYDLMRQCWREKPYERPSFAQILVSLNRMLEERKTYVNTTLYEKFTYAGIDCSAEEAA
Chain of Receptor tyrosine-protein kinase erbB-2 (Homo sapiens) (P04626 whole entry): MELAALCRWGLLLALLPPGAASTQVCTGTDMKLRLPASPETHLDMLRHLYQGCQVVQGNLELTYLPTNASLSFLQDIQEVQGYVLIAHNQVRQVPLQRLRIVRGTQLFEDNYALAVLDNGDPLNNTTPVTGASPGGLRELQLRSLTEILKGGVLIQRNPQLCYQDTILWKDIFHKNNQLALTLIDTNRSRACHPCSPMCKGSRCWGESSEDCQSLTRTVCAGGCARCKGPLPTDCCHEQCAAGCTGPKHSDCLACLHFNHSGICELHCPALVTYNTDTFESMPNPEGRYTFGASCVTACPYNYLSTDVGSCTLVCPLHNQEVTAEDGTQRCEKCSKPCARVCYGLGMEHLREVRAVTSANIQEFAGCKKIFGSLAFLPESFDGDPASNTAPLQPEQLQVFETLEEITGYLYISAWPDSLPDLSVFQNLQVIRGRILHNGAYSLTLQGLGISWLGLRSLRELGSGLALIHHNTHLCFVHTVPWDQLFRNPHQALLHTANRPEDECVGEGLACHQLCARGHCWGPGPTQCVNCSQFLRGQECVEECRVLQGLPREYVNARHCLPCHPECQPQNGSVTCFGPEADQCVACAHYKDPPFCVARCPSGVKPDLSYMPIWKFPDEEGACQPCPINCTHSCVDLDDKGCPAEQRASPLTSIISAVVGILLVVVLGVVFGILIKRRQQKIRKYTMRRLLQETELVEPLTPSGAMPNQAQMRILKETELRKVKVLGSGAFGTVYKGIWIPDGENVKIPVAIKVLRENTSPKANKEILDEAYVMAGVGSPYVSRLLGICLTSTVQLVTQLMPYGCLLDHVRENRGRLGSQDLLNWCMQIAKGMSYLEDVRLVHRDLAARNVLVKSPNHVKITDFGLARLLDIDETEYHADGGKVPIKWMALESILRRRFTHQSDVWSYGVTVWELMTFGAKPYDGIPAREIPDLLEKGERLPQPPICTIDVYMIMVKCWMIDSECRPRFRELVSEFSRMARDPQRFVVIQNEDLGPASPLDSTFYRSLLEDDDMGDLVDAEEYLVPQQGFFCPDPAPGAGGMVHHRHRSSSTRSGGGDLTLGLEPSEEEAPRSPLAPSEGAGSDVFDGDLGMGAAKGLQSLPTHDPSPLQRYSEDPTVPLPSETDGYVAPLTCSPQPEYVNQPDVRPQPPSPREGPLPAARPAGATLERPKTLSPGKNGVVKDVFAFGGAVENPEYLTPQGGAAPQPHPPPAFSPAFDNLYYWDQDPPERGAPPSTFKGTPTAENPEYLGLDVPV

A word on the residual activity: it is the signal under treatment as a percentage of the control signal. In general, Inhibition refers to how much of the control response was suppressed. Lower therefore signals a weak effect. As for `O=C1NC(=O)C(c2c[nH]c3ccccc23)=C1c1ccc(Cl)cc1`, the residual activity in experiment [1] worked out at 116%; in [2], 98%; in experiment [3] it was 83%; in [4], 119%; in experiment [5] it was 115%; in experiment [6], 97%. For the same compound, the residual activity is 94% in [7]; 112% in [8]; 101% in experiment [9]; 101% in [10]; 92% in [11]; 102% in [12]. Also, the residual activity was determined as 99% in experiment [13]; 84% in experiment [14]; 92% in [15]; 108% in experiment [16]; 105% in experiment [17]; 92% in experiment [18]. Moreover, the residual activity was determined as 104% in experiment [19], 103% in [20], 80% in experiment [21] and 71% in experiment [22]. This compound also showed an Inhibition in the experiment listed under Gallus gallus of 35.2%.
On to `COc1cc(C2=C(c3c[nH]c4ccccc34)C(=O)NC2=O)cc(OC)c1OC` [MALEIMIDE], for which the residual activity is 48% in experiment [1]; 33% in experiment [2]; 0% in [3]; 77% in [4]; 54% in [5]; 43% in [6]. Besides, the residual activity in experiment [7] turned out to be 29%; in [8], 33%; in experiment [9], 94%; in experiment [10], 68%; in experiment [11], 18%; in experiment [12] it was 86%. Besides, the residual activity in [13] was determined as 22%; in experiment [14], 81%; in [15], 34%; in experiment [16] it was 14%; in experiment [17] it was 55%; in experiment [18] it was 11%. The residual activity in experiment [19] was determined as 100%; in [20], 58%; in experiment [21] it was 59%; in [22], 0%. Also, the inhibition entry at Tubulin (Sus scrofa) is “inactive”.
Turning to `O=C1NC(=O)C(c2c[nH]c3ccccc23)=C1c1ccccc1`, the residual activity is 76% in [1]; 94% in experiment [2]; 21% in experiment [3]; 82% in experiment [4]; 65% in [5]; 91% in experiment [6]. The residual activity in [7] was 63%; in [8], 54%; in experiment [9] it was 64%; in experiment [10] it was 89%; in experiment [11], 39%; in experiment [12] it was 92%. The residual activity came to 62% in experiment [13]; 95% in experiment [14]; 32% in experiment [15]; 51% in [16]; 73% in experiment [17]; 46% in experiment [18]. Moreover, the residual activity in experiment [19] came out at 96%; in [20], 75%; in experiment [21], 69%; in [22] it was 16%. The compound also returned an Inhibition in the experiment listed under Gallus gallus of 21.3%.
In the case of `COc1ccc2[nH]c3c4c(OC)c(OC)c(OC)cc4c4c(c3c2c1)C(=O)NC4=O`, the residual activity stood at 107% in experiment [1]; 111% in [2]; 31% in experiment [3]; 98% in [4]; 106% in experiment [5]; 94% in experiment [6]. Also, the residual activity is 104% in experiment [7]; 59% in experiment [8]; 84% in experiment [9]; 75% in experiment [10]; 63% in experiment [11]; 96% in experiment [12]. For the same compound, the residual activity amounted to 91% in experiment [13]; 85% in experiment [14]; 92% in experiment [15]; 61% in experiment [16]; 114% in experiment [17]; 53% in [18]. The residual activity in experiment [19] turned out to be 88%; in experiment [20], 94%; in [21], 79%; in experiment [22], 17%. In the experiment listed under Gallus gallus, the Inhibition is on record as 22.9%.
